Measurements from ChEMBL document CHEMBL2062526, “Tandem synthesis and in vitro antiplasmodial evaluation of new naphtho[2,1-d]thiazole derivatives” (Eur J Med Chem, 2012).

Assays:
[1] = Cytotoxicity against human HepG2 cells after 72 hrs by MTT assay; assay type: cell-based
Method in brief: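 HepG2 cells seeded at 5×10^3/well in RPMI with 10% FBS, L-glutamine, penicillin/streptomycin, 37 °C under 6% CO₂/14% O₂/80% N₂. Compounds added after 24 h, 72 h exposure, duplicate wells. MTT (5 mg/mL stock) for 2 h, formazan dissolved in DMSO, A570 with 630 nm reference. Viability relative to untreated cells. CC50 from non-linear regression, mean of three independent experiments.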

[2] = Selectivity index, ratio of CC50 for human HepG2 cells to IC50 for multidrug-resistant Plasmodium falciparum K1 ring stage; assay type: functional
Method in brief: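 SI = CC50 (HepG2)/IC50 (K1). HepG2 MTT: 5×10^3 cells/well, 24 h preculture, compound 72 h, 37 °C; MTT 2 h, formazan in DMSO, A570 (ref 630 nm); duplicates, CC50 by non-linear regression, mean of three experiments. K1 IC50 by 72 h SYBR Green assay on sorbitol-synchronized rings.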

Plasmodium falciparum = assay: Antiplasmodial activity against multidrug-resistant Plasmodium falciparum K1 ring stage after 72 hrs by […] Green fluorescence-based assay; assay type: functional, organism-based; conditions: K1, 72 h

Compound | CC50 at 72 h [1] [µM] | Ratio CC50/IC50 [2] | IC50 (Plasmodium falciparum) [µM]
Cc1ccc(S(=O)(=O)c2c(N)c3cc(F)ccc3c3sc(C)nc23)cc1 | 0.2 | – | –
C[C@H]1c2cccc(O)c2C(=O)C2=C(O)[C@]3(O)C(=O)C(C(N)=O)=C(O)[C@@H](N(C)C)[C@@H]3[C@@H](O)[C@@H]21.O [DOXYCYCLINE] | – | 4 | –
Cc1nc2c(S(=O)(=O)c3ccccc3)cc3ccccc3c2s1 | 11.3 | <0.5 | > 25
COc1cc2cc(S(=O)(=O)c3ccc(Cl)cc3)c3nc(C)sc3c2cc1OC | > 31.2 | – | > 25
Cc1nc2c(S(=O)(=O)c3ccc(Cl)cc3)c(N)c3ccccc3c2s1 | 1 | – | –
Cc1ccc(S(=O)(=O)c2c(N)c3ccccc3c3sc(C)nc23)cc1 | 0.2 | – | –
Cc1ccc(S(=O)(=O)c2cc3ccc(C)cc3c3sc(C)nc23)cc1 | > 250 | – | > 25
Cc1ccc(S(=O)(=O)c2cc3cc(F)ccc3c3sc(C)nc23)cc1 | 3.1 | – | –
COc1cc2cc(S(=O)(=O)c3ccc(C)cc3)c3nc(C)sc3c2cc1OC | > 125 | – | > 25
COc1cc2cc(S(=O)(=O)c3ccccc3)c3nc(C)sc3c2cc1OC | > 125 | >45 | 2.7
Cc1ccc2cc(S(=O)(=O)c3ccccc3)c3nc(C)sc3c2c1 | > 125 | >26 | 4.8
Cc1nc2c(S(=O)(=O)c3ccccc3)c(N)c3cc(F)ccc3c2s1 | > 500 | – | > 25
Cc1nc2c(S(=O)(=O)c3ccc(Cl)cc3)cc3ccccc3c2s1 | 6 | – | –
Cc1nc2c(S(=O)(=O)c3ccc(Cl)cc3)c(N)c3cc(F)ccc3c2s1 | 0.5 | – | –
Cc1nc2c(S(=O)(=O)c3ccccc3)cc3cc(F)ccc3c2s1 | 26 | <1 | > 25
Cc1nc2c(S(=O)(=O)c3ccccc3)c(N)c3ccccc3c2s1 | > 500 | – | > 25
Cc1ccc(S(=O)(=O)c2cc3ccccc3c3sc(C)nc23)cc1 | 2.2 | – | –
Cc1nc2c(S(=O)(=O)c3ccc(Cl)cc3)cc3cc(F)ccc3c2s1 | 3.4 | – | –
